Assay outcomes from PubChem.
A selection: hits, their analogues and other compounds. The true share with any hit is near 2.2%.
FGF22 binding: FGF22 (human) thermal shift binding. recombinant FGF22 thermal shift, SYPRO orange fluorescence; percent of sucrose octasulfate shift, DMSO zero. activity (Tm shift, normalised), % at 9.99 µM. actives 1.5% (n = 340,000). AID 651658;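 active means mean Tm shift, scaled 0 neutral to 100 positive control, at about 1.3% or above, every replicate too, limit read from the data; inconclusive means no clear call, values can overlap the other calls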
Target sequence (Q9HCT0 whole entry, looked up): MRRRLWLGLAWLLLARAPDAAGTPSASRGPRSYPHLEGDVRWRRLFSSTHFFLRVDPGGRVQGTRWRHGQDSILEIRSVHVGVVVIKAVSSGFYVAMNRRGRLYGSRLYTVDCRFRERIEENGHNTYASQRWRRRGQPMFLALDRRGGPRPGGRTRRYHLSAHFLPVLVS
F508del corr: correctors of CFTR F508del function in bronchial epithelial cells; CFBE cells, YFP halide quenching; stimulated with forskolin plus potentiator P3; % fluorescence drop versus neutral controls; activity (quench increase), % at 7.58 µM; actives 0.36% (n = 350,000); AID 720511;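 active means mean added fluorescence quench of at least 8% versus neutral control, with both replicates also reaching 8%; inconclusive means only one of the mean or replicate conditions met; inactive means mean below 8% and not both replicates reaching 8%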;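 further: cells transiently co-express mutant CFTR-F508del with the halide-sensitive YFP; corrector assay measuring rescue of mutant channel to the surface after 24 h compound exposure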
dFosB activator: enhances mouse delta FosB homodimer DNA binding; actives 0.99% (n = 340,000); AID 493131; activation, % at 25 µM; purified delta FosB, TAMRA-CDK5 oligo fluorescence polarization; percent of positive-control signal above neutral wells; P13346;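 active means mean activation above about 17%, with every replicate also reaching it, limit read from the data, passing the limit was not always enough; inconclusive means only one of the two conditions met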
S100A4 inh HTS: S100A4-myosin IIA interaction inhibition; P26447; S100A4/TAMRA-MyoIIA peptide fluorescence polarization; inhibition, % at 10.7 µM; actives 0.14% (n = 360,000); AID 652163;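 active means mean inhibition of at least 70% across replicates, with every replicate also reaching that level; inconclusive means mean inhibition reaches 70% but some replicates fall short; inactive means mean inhibition below 70%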
Target sequence (P26447 whole entry, looked up): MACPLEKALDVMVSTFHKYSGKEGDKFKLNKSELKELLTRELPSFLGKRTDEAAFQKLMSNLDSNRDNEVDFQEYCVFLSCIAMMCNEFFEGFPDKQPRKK
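Compound dosing: one dose per compound; test system: human S100A4 monomer with TAMRA-labelled myosin IIA peptide; probe or stimulus: TAMRA-labelled myosin IIA heavy-chain peptide probe, 5 nM; medium: HEPES buffer with Ca2+, pH 7.2; schedule: 5 min incubation before reading; benchmarks: neutral control DMSO, positive control TFP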
Of the large screens only hits and unclear results are named; the others gave an inactive call.

CCOc1ccc(NC(=O)COc2ccc(N3CC(C(N)=O)CC3=O)cc2)cc1 (configuration not stated)	none
COc1cc2ccccc2cc1C(=O)OCC(=O)NC1CCS(=O)(=O)C1 (configuration not stated)	FGF22 binding 43.0
COc1ccc(S(=O)(=O)N(C)C[C@H]2Oc3ccc(NC(=O)Nc4c(C)noc4C)cc3CC(=O)N([C@H](C)CO)C[C@H]2C)cc1	none (no result: dFosB activator)
CC(C)NC(=O)NCC[C@@H]1CC[C@H](NC(=O)CCN2CCCCC2)[C@H](CO)O1	none (no result: dFosB activator)
Cc1[nH][nH]c(=O)c1C=NCc1ccc(Cl)cc1	FGF22 binding 43
C[C@H]1CCCCO[C@H](CN(C)C(=O)Cc2ccccc2)[C@@H](C)CN([C@@H](C)CO)C(=O)c2cc(N(C)C)ccc2O1	F508del corr 11 (no result: FGF22 binding, dFosB activator, S100A4 inh HTS)
CC(=O)Nc1ccc2c(c1)C(=O)N(C)[C@@H]1CC[C@@H](CC(=O)NCc3ccccc3Cl)O[C@@H]1CO2	none (no result: dFosB activator)
CC(=O)N1CCN(C(=O)c2cc(S(=O)(=O)Nc3ccc(S(C)(=O)=O)cc3)ccc2Cl)CC1	FGF22 binding 43.6
COc1ccc2c3c(n(C)c2c1)[C@@H](CO)N(C(=O)C1CCCCC1)CC31CCN(C(=O)c2ccncc2)CC1	none (no result: dFosB activator)
Cc1ccc(NC(=O)c2cc(-c3ccc(F)cc3)on2)cc1C	none
O=c1[nH]c(/C=C/c2ccccc2F)nc2ccccc12	F508del corr 9.8
O=C1C2C3CC(C(Br)C3Br)C2C(=O)N1c1nccs1 (configuration not stated)	none (no result: dFosB activator)
Cc1c(N2C(=O)C(=O)/C(=C(/O)c3ccc(Br)cc3)C2c2cccnc2)c(=O)n(-c2ccccc2)n1C (configuration not stated)	FGF22 binding 43.7
COCCNC(=O)c1cc(-c2ccc(-c3ccccc3)cc2)nc2ccccc12	F508del corr 9.9
Fc1ccc(NC(=S)NCCN2CCOCC2)c(F)c1F	FGF22 binding 43.1
CC(C)(C)c1nnc2sc(SCC(=O)N3CCc4ccccc43)nn2c1=O	FGF22 binding 43
Cc1cn2c(N)c(/C=C3\C=Nc4ccccc43)c(=O)nc2s1	dFosB activator 19
CCN1/C(=C/c2ccc3cc(C)ccc3[n+]2CC)Sc2ccccc21	dFosB activator 52
COc1cc(CC(NC(C)=O)C(=O)NC2CCN(C(=O)c3cc(OC)c(OC)c(OC)c3)CC2)cc(OC)c1 (configuration not stated)	FGF22 binding 43
O=C(NCc1ccccc1)c1cc(-c2cccs2)on1	none
CCOC(=O)/C(=C/C=C1\Sc2cc(C)c(C)cc2N1CC)C(C)=O	F508del corr 39
Cc1ccc(C)c(N2C(=O)c3ccc(C(=O)Nc4ccccn4)cc3C2=O)c1	none (no result: dFosB activator)
CN(C)CC#Cc1cccc(-c2nc(C(=O)N3CCN(Cc4ccccc4)CC3)cc3c2[C@H](CCO)N(S(=O)C(C)(C)C)C3)c1 (some centres not stated)	none (no result: FGF22 binding, dFosB activator)
CC(C)CC#Cc1ccc([C@H]2[C@H](CO)N3C(=O)CN(C(=O)Nc4cc(F)ccc4F)C[C@@H]23)cc1	F508del corr 11 (no result: FGF22 binding, dFosB activator, S100A4 inh HTS)
C[C@@H]1CCCCO[C@@H](CN(C)C(=O)NC2CCCCC2)[C@H](C)CN([C@H](C)CO)C(=O)c2cc(NC(=O)c3ccncc3)ccc2O1	none (no result: dFosB activator)
CC=Cc1ccc2n(c1=O)C[C@@H]1[C@@H](CO)[C@H](C(=O)NCc3ccccc3)[C@H]2N1CC (mixture of isomers)	none (no result: dFosB activator)
O=C(NCC1(c2ccccc2)CCCC1)c1ccccc1Br	none (no result: F508del corr)
C[C@H]1CCCCO[C@@H](CN(C)C(=O)C2CCCCC2)[C@@H](C)CN([C@@H](C)CO)C(=O)c2cc(NC(=O)Cc3ccccc3)ccc2O1	FGF22 binding 1.9 (no result: dFosB activator)
C[C@@H]1CCCCO[C@@H](CN(C)S(=O)(=O)c2ccc(F)cc2)[C@@H](C)CN([C@H](C)CO)C(=O)c2cc(NC(=O)Cc3ccccc3)ccc2O1	none (no result: dFosB activator, S100A4 inh HTS)
O=C(C[C@@H]1C[C@H]2c3cc(NC(=O)Cc4ccncc4)ccc3O[C@H]2[C@@H](CO)O1)NCC1CC1	none (no result: dFosB activator)
O=C(NCCOc1nc(N2CCCCC2)nc(N2CCCCC2)n1)Nc1ccccc1	FGF22 binding 44
